Assay results taken from ChEMBL document CHEMBL1137710, “Synthesis and in vitro antitumor activity of new quinoxaline derivatives” (2009).

Key:
Format in all cases: functional
EKVX = experiment: Growth inhibition of human EKVX cells after 48 hrs by sulforhodamine B assay; settings: for TGI: read-out: pTGI (converted)
How it was run: (§1)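 NCI 60-human-tumor-cell-line panel, with compounds tested over a 5-log dose range. Values are taken from dose-response curves as log10 molar concentrations: GI50 is 50% net growth inhibition, TGI is total growth inhibition, and LC50 is 50% net cell death.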

MDA-MB-231 = experiment: Growth inhibition of human MDA-MB-231 cells after 48 hrs by sulforhodamine B assay; settings: MDA-MB-231, 48 h; for CC50: read-out: pLC50 (the source's name) (converted); for TGI: read-out: pTGI (converted); how it was run: as §1
SR = experiment: Growth inhibition of human SR cells after 48 hrs by sulforhodamine B assay
How it was run: (§2)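 Run in the NCI 60-human-tumour-cell-line panel, tested over a 5-log dose range. Dose–response curves gave three values per cell line, each as a log10 molar concentration: GI50 (50% inhibition of net cell growth), TGI (total inhibition of net growth) and LC50 (50% net cell death). The mean graph midpoint is the arithmetic mean over all lines, with insensitive lines entered at the highest concentration tested.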

NCI-H226 = experiment: Growth inhibition of human NCI-H226 cells after 48 hrs by sulforhodamine B assay; settings: NCI-H226, 48 h; for TGI: read-out: pTGI (converted); how it was run: as §1
A498 = experiment: Growth inhibition of human A498 cells after 48 hrs by sulforhodamine B assay; settings: A498, 48 h; for CC50: read-out: pLC50 (the source's name) (converted); for TGI: read-out: pTGI (converted); how it was run: as §1
Malme-3M = experiment: Growth inhibition of human MALME-3M cells after 48 hrs by sulforhodamine B assay; settings: for CC50: read-out: pLC50 (the source's name) (converted); for TGI: read-out: pTGI (converted); how it was run: as §1
OVCAR-8 = experiment: Growth inhibition of human OVCAR8 cells after 48 hrs by sulforhodamine B assay; settings: OVCAR-8, 48 h; for CC50: read-out: pLC50 (the source's name) (converted); for TGI: read-out: pTGI (converted); how it was run: as §1
NCI/ADR-RES = experiment: Growth inhibition of human NCI/ADR-RES cells after 48 hrs by sulforhodamine B assay; settings: for CC50: read-out: pLC50 (the source's name) (converted); for TGI: read-out: pTGI (converted); how it was run: as §1
MOLT-4 = experiment: Growth inhibition of human MOLT4 cells after 48 hrs by sulforhodamine B assay; settings: MOLT-4, 48 h; for TGI: read-out: pTGI (converted); how it was run: as §1
HL-60(TB) = experiment: Growth inhibition of human HL-60(TB) cells after 48 hrs by sulforhodamine B assay; settings: HL-60, 48 h; for TGI: read-out: pTGI (converted)
How it was run: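 Tested only on compounds active in a three-line prescreen, in the NCI 60-human-tumour-cell-line panel over a 5-log dose range. Values come from dose–response curves as log10 molar GI50, the concentration inhibiting 50% net cell growth. Log10 TGI (total growth inhibition) and log10 LC50 (50% net cell death) were derived too. Mean graph midpoints include insensitive lines at the highest concentration tested.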

T47D = experiment: Growth inhibition of human T47D cells after 48 hrs by sulforhodamine B assay; settings: for CC50: read-out: pLC50 (the source's name) (converted); for TGI: read-out: pTGI (converted); how it was run: as §2
TK-10 = experiment: Growth inhibition of human TK10 cells after 48 hrs by sulforhodamine B assay; settings: TK-10, 48 h; for CC50: read-out: pLC50 (the source's name) (converted); for TGI: read-out: pTGI (converted); how it was run: as §2
SNB-19 = experiment: Growth inhibition of human SNB19 cells after 48 hrs by sulforhodamine B assay; settings: SNB-19, 48 h; for TGI: read-out: pTGI (converted); how it was run: as §2
[1] = Growth inhibition of human Hs 578T cells after 48 hrs by sulforhodamine B assay; settings: for CC50: read-out: pLC50 (the source's name) (converted); for TGI: read-out: pTGI (converted); how it was run: as §1
CCRF-CEM = experiment: Growth inhibition of human CCRF-CEM cells after 48 hrs by sulforhodamine B assay; settings: for TGI: read-out: pTGI (converted); how it was run: as §1
OVCAR-3 = experiment: Growth inhibition of human OVCAR-3 cells after 48 hrs by sulforhodamine B assay; settings: OVCAR-3, 48 h; for CC50: read-out: pLC50 (the source's name) (converted); for TGI: read-out: pTGI (converted); how it was run: as §1
SN12C = experiment: Growth inhibition of human SN12C cells after 48 hrs by sulforhodamine B assay; settings: for CC50: read-out: pLC50 (the source's name) (converted); for TGI: read-out: pTGI (converted); how it was run: as §2
OVCAR-5 = experiment: Growth inhibition of human OVCAR5 cells after 48 hrs by sulforhodamine B assay; settings: OVCAR-5, 48 h; for CC50: read-out: pLC50 (the source's name) (converted); for TGI: read-out: pTGI (converted); how it was run: as §1
RXF 393 = experiment: Growth inhibition of human RXF393 cells after 48 hrs by sulforhodamine B assay; settings: RXF 393, 48 h; for CC50: read-out: pLC50 (the source's name) (converted); for TGI: read-out: pTGI (converted); how it was run: as §1
KM12 = experiment: Growth inhibition of human KM12 cells after 48 hrs by sulforhodamine B assay; settings: KM12, 48 h; for TGI: read-out: pTGI (converted); how it was run: as §1
PC-3 = experiment: Growth inhibition of human PC3 cells after 48 hrs by sulforhodamine B assay; settings: PC-3, 48 h; for CC50: read-out: pLC50 (the source's name) (converted); for TGI: read-out: pTGI (converted); how it was run: as §1
NCI-H460 = experiment: Growth inhibition of human NCI-H460 cells after 48 hrs by sulforhodamine B assay; settings: NCI-H460, 48 h; for TGI: read-out: pTGI (converted); how it was run: as §1
SF-539 = experiment: Growth inhibition of human SF539 cells after 48 hrs by sulforhodamine B assay; settings: SF-539, 48 h; for TGI: read-out: pTGI (converted); how it was run: as §1
COLO 205 = experiment: Growth inhibition of human COLO205 cells after 48 hrs by sulforhodamine B assay; settings: COLO 205, 48 h; for TGI: read-out: pTGI (converted); how it was run: as §1
UACC-257 = experiment: Growth inhibition of human UACC257 cells after 48 hrs by sulforhodamine B assay; settings: UACC-257, 48 h; for CC50: read-out: pLC50 (the source's name) (converted); for TGI: read-out: pTGI (converted); how it was run: as §2
ACHN = experiment: Growth inhibition of human ACHN cells after 48 hrs by sulforhodamine B assay

## Nc1cc(N)c2nc(-c3ccccc3)c(NCc3ccc(Cl)c(Cl)c3)nc2c1
EKVX
  GI50: 11 µM
  LC50 (50% net cell kill): > 100 µM
  TGI: 38.9 µM
MDA-MB-231
  GI50: 1.58 µM
  CC50: > 100 µM
  TGI: 4.47 µM
SR
  GI50: 1620 nM
  LC50 (concentration giving 50% net cell death): > 100 µM
SR; read-out: pTGI (converted)
  TGI: 6.03 µM
NCI-H226
  GI50: 22.4 µM
  LC50: 95.5 µM
  TGI: 46.8 µM
A498
  GI50: 17.4 µM
  CC50: 60.3 µM
  TGI: 32.4 µM
Malme-3M
  GI50: 3.39 µM
  CC50: 50.1 µM
  TGI: 13.8 µM
OVCAR-8
  GI50: 3.39 µM
  CC50: > 100 µM
  TGI: 13.5 µM
NCI/ADR-RES
  GI50: 17.4 µM
  CC50: > 100 µM
  TGI: 45.7 µM
MOLT-4
  GI50: 2.09 µM
  LC50: > 100 µM
  TGI: > 100 µM
HL-60(TB)
  GI50: 1.82 µM
  LC50: > 100 µM
  TGI: 7.94 µM
T47D
  GI50: 19.5 µM
  CC50: > 100 µM
  TGI: 55 µM
TK-10
  GI50: 12.9 µM
  CC50: 72.4 µM
  TGI: 30.2 µM
SNB-19
  GI50: 22.4 µM
  LC50: > 100 µM
  TGI: 51.3 µM
[1]
  GI50: 5.89 µM
  CC50: > 100 µM
  TGI: 46.8 µM
CCRF-CEM
  GI50: 132 nM
  LC50: 17.4 µM
  TGI: 1820 nM
OVCAR-3
  GI50: 2.63 µM
  CC50: 31.6 µM
  TGI: 6.92 µM
SN12C
  GI50: 6.03 µM
  CC50: 87.1 µM
  TGI: 24 µM
OVCAR-5
  GI50: 24 µM
  CC50: 69.2 µM
  TGI: 40.7 µM
RXF 393
  GI50: 3.09 µM
  CC50: > 100 µM
  TGI: 17 µM
KM12
  GI50: 3.39 µM
  LC50 (50% net cell kill): > 100 µM
  TGI: 21.4 µM
PC-3
  GI50: 1740 nM
  CC50: 19.1 µM
  TGI: 5.13 µM
NCI-H460
  GI50: 20.9 µM
  LC50 (50% net cell kill): > 100 µM
  TGI: 46.8 µM
SF-539
  GI50: 4.57 µM
  LC50: 83.2 µM
  TGI: 18.6 µM
COLO 205
  GI50: 17 µM
  LC50 (50% net cell kill): 66.1 µM
  TGI: 33.9 µM
UACC-257
  GI50: 4.57 µM
  CC50: 43.7 µM
  TGI: 15.8 µM

## Nc1cc(N)c2nc(-c3ccccc3)c(Oc3ccc(Cl)c(Cl)c3)nc2c1
EKVX
  GI50: 2.14 µM
  LC50 (50% net cell kill): 41.7 µM
  TGI: 8.32 µM
MDA-MB-231
  GI50: 10.2 µM
  CC50: 66.1 µM
  TGI: 26.3 µM
SR
  LC50 (concentration giving 50% net cell death): > 100 µM
NCI-H226
  GI50: 15.1 µM
  LC50: > 100 µM
  TGI: 49 µM
A498
  GI50: 91.2 µM
  CC50: > 100 µM
  TGI: > 100 µM
Malme-3M
  GI50: 15.8 µM
  CC50: 89.1 µM
  TGI: 37.2 µM
OVCAR-8
  GI50: 28.2 µM
  CC50: > 100 µM
  TGI: 89.1 µM
NCI/ADR-RES
  GI50: 11.7 µM
  CC50: > 100 µM
  TGI: 36.3 µM
MOLT-4
  GI50: 6.31 µM
  LC50: > 100 µM
  TGI: > 100 µM
HL-60(TB)
  GI50: 5.13 µM
  LC50: > 100 µM
  TGI: > 100 µM
T47D
  GI50: 24.5 µM
  CC50: > 100 µM
  TGI: 79.4 µM
TK-10
  GI50: 24.5 µM
  CC50: > 100 µM
  TGI: 63.1 µM
SNB-19
  GI50: 20.9 µM
  LC50: > 100 µM
  TGI: 52.5 µM
[1]
  GI50: 10.7 µM
  CC50: > 100 µM
  TGI: 33.9 µM
ACHN
  GI50: 9.33 µM
ACHN; read-out: pLC50 (the source's name) (converted)
  CC50: > 100 µM
ACHN; read-out: pTGI (converted)
  TGI: 47.9 µM
CCRF-CEM
  GI50: 2950 nM
  LC50: > 100 µM
  TGI: > 100000 nM
OVCAR-3
  GI50: 10.7 µM
  CC50: 66.1 µM
  TGI: 26.9 µM
SN12C
  GI50: 11.5 µM
  CC50: > 100 µM
  TGI: > 100 µM
OVCAR-5
  GI50: 25.1 µM
  CC50: > 100 µM
  TGI: 58.9 µM
RXF 393
  GI50: 6.03 µM
  CC50: > 100 µM
  TGI: 58.9 µM
KM12
  GI50: 6.31 µM
  LC50 (50% net cell kill): > 100 µM
  TGI: 39.8 µM
PC-3
  GI50: 3020 nM
  CC50: > 100 µM
  TGI: 14.5 µM
NCI-H460
  GI50: 18.2 µM
  LC50 (50% net cell kill): > 100 µM
  TGI: 70.8 µM
SF-539
  GI50: 13.5 µM
  LC50: 64.6 µM
  TGI: 29.5 µM
COLO 205
  GI50: 20.4 µM
  LC50 (50% net cell kill): > 100 µM
  TGI: 67.6 µM
UACC-257
  GI50: 28.2 µM
  CC50: > 100 µM
  TGI: 87.1 µM
